Experimental data from ChEMBL document CHEMBL3352617, “Discovery of 9-(1-phenoxyethyl)-2-morpholino-4-oxo-pyrido[1,2-a]pyrimidine-7-carboxamides as oral PI3Kβ inhibitors, useful as antiplatelet agents” (Bioorg Med Chem Lett, 2014).

Experiments:
[1] = Lipophilicity, log D of the compound at pH 7.4 by HPLC method; type: physicochemical; settings: buffer
Method in brief: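 LogD measured experimentally at pH 7.4 by an HPLC method.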

[2] = Antiplatelet activity against human platelet assessed as inhibition of collagen-induced platelet rich plasma aggregation by light transmission aggregometry; type: functional, cell-free
Method in brief: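 Human platelet rich plasma stimulated with collagen. Aggregation read by light transmission aggregometry in an in-house 96-well plate format.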

[3] = Apparent permeability across apical to basolateral side of human Caco2 cells at 10 uM at pH 6.5 by LC-tandem MS analysis; type: ADME, cell-based; settings: Caco-2, pH 6.5
Method in brief: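 Caco-2 monolayers, apical-to-basolateral transport at pH 6.5. Result given as apparent permeability (Papp).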

Hepatocyte = experiment: Intrinsic clearance in human hepatocytes at 2 uM by LCMS analysis; type: ADME, cell-based
Method in brief: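 Test compound incubated with human hepatocytes. Intrinsic clearance and half-life derived from compound disappearance.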

[4] = target: Phosphatidylinositol 4,5-bisphosphate 3-kinase catalytic subunit beta isoform (Homo sapiens, UniProt P42338); experiment: Inhibition of human recombinant PI3Kbeta assessed as PIP3 production by AlphaScreen assay
Phosphatidylinositol 4,5-bisphosphate 3-kinase catalytic subunit beta isoform, sequence (P42338 whole entry, canonical isoform): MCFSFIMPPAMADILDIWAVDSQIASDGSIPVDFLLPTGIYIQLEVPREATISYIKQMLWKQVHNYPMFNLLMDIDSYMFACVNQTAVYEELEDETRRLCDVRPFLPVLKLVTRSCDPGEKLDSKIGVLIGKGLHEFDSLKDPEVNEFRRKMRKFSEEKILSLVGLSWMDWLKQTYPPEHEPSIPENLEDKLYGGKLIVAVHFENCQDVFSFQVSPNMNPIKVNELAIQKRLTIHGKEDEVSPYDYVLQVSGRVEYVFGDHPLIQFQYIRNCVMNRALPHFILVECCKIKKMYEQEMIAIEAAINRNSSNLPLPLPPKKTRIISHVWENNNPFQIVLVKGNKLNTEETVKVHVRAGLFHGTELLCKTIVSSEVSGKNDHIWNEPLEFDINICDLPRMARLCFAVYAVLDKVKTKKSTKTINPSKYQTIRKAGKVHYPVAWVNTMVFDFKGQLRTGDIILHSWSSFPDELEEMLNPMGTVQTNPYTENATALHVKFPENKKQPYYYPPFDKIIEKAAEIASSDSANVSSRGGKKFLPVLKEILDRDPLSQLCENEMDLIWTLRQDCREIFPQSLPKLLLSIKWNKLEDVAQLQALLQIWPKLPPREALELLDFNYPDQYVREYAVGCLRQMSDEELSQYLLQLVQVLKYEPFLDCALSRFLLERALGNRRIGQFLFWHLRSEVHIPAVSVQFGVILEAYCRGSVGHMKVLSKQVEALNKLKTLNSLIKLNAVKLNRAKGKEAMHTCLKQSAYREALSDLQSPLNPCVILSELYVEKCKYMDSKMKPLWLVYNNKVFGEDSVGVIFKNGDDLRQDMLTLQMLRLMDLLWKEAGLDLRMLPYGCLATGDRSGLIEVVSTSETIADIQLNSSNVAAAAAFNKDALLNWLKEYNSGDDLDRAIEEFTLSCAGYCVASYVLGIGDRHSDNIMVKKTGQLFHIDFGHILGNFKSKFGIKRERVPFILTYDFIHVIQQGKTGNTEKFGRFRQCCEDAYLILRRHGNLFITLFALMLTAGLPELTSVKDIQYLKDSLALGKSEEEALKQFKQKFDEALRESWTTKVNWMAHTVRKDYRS

[5] = target: Phosphatidylinositol 4,5-bisphosphate 3-kinase catalytic subunit alpha isoform (Homo sapiens, UniProt P42336); experiment: Inhibition of human recombinant PI3Kalpha assessed as PIP3 production by AlphaScreen assay
Phosphatidylinositol 4,5-bisphosphate 3-kinase catalytic subunit alpha isoform, sequence (P42336 whole entry, canonical isoform): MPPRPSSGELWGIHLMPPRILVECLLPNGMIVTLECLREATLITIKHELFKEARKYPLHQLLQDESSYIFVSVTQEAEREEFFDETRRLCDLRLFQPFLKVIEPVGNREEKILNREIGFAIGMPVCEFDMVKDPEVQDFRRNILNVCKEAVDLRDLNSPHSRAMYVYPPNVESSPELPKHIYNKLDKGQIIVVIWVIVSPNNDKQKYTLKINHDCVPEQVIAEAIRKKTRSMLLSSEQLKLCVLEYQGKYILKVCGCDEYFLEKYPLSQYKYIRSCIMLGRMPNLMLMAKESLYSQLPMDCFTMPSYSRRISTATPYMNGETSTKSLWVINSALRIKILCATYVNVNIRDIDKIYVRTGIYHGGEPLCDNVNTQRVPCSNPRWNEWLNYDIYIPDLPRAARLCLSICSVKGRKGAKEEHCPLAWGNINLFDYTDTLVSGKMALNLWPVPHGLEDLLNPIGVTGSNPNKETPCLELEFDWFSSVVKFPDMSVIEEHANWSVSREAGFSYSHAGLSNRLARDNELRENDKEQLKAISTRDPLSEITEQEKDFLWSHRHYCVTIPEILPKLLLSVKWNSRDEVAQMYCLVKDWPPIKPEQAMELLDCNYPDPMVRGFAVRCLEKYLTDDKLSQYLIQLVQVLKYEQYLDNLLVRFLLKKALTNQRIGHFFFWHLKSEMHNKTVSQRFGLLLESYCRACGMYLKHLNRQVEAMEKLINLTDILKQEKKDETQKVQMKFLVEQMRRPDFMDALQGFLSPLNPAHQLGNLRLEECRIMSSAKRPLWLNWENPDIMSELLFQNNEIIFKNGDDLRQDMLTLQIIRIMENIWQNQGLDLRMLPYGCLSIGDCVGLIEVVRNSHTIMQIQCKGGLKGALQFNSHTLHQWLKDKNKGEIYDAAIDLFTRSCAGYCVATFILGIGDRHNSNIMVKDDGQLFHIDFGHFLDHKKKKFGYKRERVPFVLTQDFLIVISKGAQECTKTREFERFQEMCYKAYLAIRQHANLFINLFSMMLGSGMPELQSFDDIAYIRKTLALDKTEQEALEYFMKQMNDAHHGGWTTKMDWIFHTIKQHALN

SMILES | logD [1] | IC50 [2] | Papp A→B at 10 µM [3] | Intrinsic clearance (CLint) (Hepatocyte) | IC50 [4] | IC50 [5]
COc1cccc(OC(C)c2cc(C(=O)N(C)CCO)cn3c(=O)cc(N4CCOCC4)nc23)c1 (racemic) | 2.3 | 1900 nM |  |  |  | 
CC(Nc1ccccc1)c1cc(C(=O)N2CCOCC2)cn2c(=O)cc(N3CCOCC3)nc12 (racemic) | 2.7 |  | 26.9 ×10⁻⁶ cm/s | < 4 µL/min |  | 
Cc1cccc(OC(C)c2cc(C(=O)N(C)CCO)cn3c(=O)cc(N4CCOCC4)nc23)c1 (racemic) | 2.8 | 5000 nM |  |  |  | 
Cc1cc(C(C)Nc2ccccc2S(=O)(=O)O)c2nc(N3CCOCC3)cc(=O)n2c1 (racemic) | 0.3 |  | < 0.05 ×10⁻⁶ cm/s | < 4 µL/min |  | 
CC(Nc1ccccc1)c1cc(C(=O)N(C)CC(=O)O)cn2c(=O)cc(N3CCOCC3)nc12 (racemic) | 0.6 |  | 1 ×10⁻⁶ cm/s | < 4 µL/min |  | 
CC(Nc1ccccc1)c1cc(C(=O)NCCN2CCNCC2)cn2c(=O)cc(N3CCOCC3)nc12 (racemic) | 1.5 |  |  | < 4 µL/min |  | 
Cc1cc(C(C)Nc2cccc(C(=O)O)c2)c2nc(N3CCOCC3)cc(=O)n2c1 (racemic) | 0.3 |  | 0.9 ×10⁻⁶ cm/s | < 4 µL/min |  | 
CC(Nc1ccccc1)c1cc(C(=O)NCCN(C)C)cn2c(=O)cc(N3CCOCC3)nc12 (racemic) | 1.7 |  |  | < 4 µL/min |  | 
Cc1ccccc1OC(C)c1cc(C(=O)N(C)CCO)cn2c(=O)cc(N3CCOCC3)nc12 (racemic) | 3 | 700 nM |  |  |  | 
COc1ccccc1OC(C)c1cc(C(=O)N(C)CCO)cn2c(=O)cc(N3CCOCC3)nc12 (racemic) | 1.9 | 9600 nM |  |  |  | 
Cc1cc(OC(C)c2cc(C(=O)N(C)CCO)cn3c(=O)cc(N4CCOCC4)nc23)ccc1F (racemic) | 2.9 | 2500 nM |  |  |  | 
Cc1cc([C@@H](C)Nc2ccccc2C(=O)NS(C)(=O)=O)c2nc(N3CCOCC3)cc(=O)n2c1 | 0.9 |  | 0.11 ×10⁻⁶ cm/s | 15 µL/min | 12 nM | 160 nM
CC(Oc1ccccc1F)c1cc(C(=O)N(C)CCO)cn2c(=O)cc(N3CCOCC3)nc12 (racemic) | 2.3 | 2100 nM |  |  |  | 
Cc1cc(C(C)Nc2cc(Cl)ccc2C(=O)O)c2nc(N3CCOCC3)cc(=O)n2c1 (racemic) | 1.2 |  | 15 ×10⁻⁶ cm/s | 11.9 µL/min |  | 
CC(Oc1ccccc1)c1cc(C(=O)N(C)CCO)cn2c(=O)cc(N3CCOCC3)nc12 (racemic) | 2.3 | 400 nM |  |  |  | 
CC(Nc1ccccc1)c1cc(C(=O)N(C)C)cn2c(=O)cc(N3CCOCC3)nc12 (racemic) | 2.7 |  | 35.4 ×10⁻⁶ cm/s | 4.3 µL/min |  | 
CC(Oc1cccc(C#N)c1)c1cc(C(=O)N(C)CCO)cn2c(=O)cc(N3CCOCC3)nc12 (racemic) | 2 | 1500 nM |  |  |  | 
Cc1cc([C@@H](C)Nc2ccccc2C(=O)NO)c2nc(N3CCOCC3)cc(=O)n2c1 | 1.5 |  | 52 ×10⁻⁶ cm/s | 30.2 µL/min | 84 nM | 2880 nM
Cc1c(F)cccc1OC(C)c1cc(C(=O)N(C)CCO)cn2c(=O)cc(N3CCOCC3)nc12 (racemic) | 3.3 | 700 nM |  |  |  | 
Cc1cc(C(C)Nc2ccccc2-c2nnn[nH]2)c2nc(N3CCOCC3)cc(=O)n2c1 (racemic) | 0.8 |  | 0.08 ×10⁻⁶ cm/s | 18.1 µL/min |  | 
Cc1cc(C(C)Nc2ccccc2)c2nc(N3CCOCC3)cc(=O)n2c1 (racemic) |  |  | 66 ×10⁻⁶ cm/s | 20 µL/min |  | 5800 nM
CC(Nc1ccccc1)c1cc(C(=O)N(C)CCO)cn2c(=O)cc(N3CCOCC3)nc12 (racemic) | 2 |  | 4.3 ×10⁻⁶ cm/s | < 4 µL/min |  | 
CC(Nc1ccccc1)c1cc(C(=O)O)cn2c(=O)cc(N3CCOCC3)nc12 (racemic) | 0.6 |  | 0.04 ×10⁻⁶ cm/s | < 4 µL/min |  | 
